cytotoxicity, inhibition and Activity data for eleven compounds are collected here from ChEMBL document CHEMBL1154117, “Synthesis and evaluation of a novel series of quinoline derivatives with immunosuppressive activity” (Bioorg Med Chem, 2009).

Data set [1] is described as follows: Cytotoxicity against BALB/c mouse splenocytes at 10 uM after 48 hrs by MTT assay. In kind it is cell-based, Splenocyte. The settings on record: read-out: INH. A digest of the protocol:
(§1)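 BALB/c spleen single-cell suspension, erythrocytes depleted with Tris-buffered NH4Cl (0.155 M NH4Cl, 16.5 mM Tris, pH 7.2). Cells cultured in RPMI-1640 with 10% FBS and compound diluted from DMSO stock (0.1% DMSO in control). Medium-alone cells served as control. MTT (5 mg/mL) added 4 h before end of culture, then SDS/DMF lysis buffer (pH 7.2) for 6 h. Absorbance read at 570 nm and growth inhibition % calculated.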
A general note: Tetrazolium dyes change colour on reduction, which living cells bring about.

The nature of data set [2]: Immunosuppressive activity in BALB/c mouse splenocytes assessed as inhibition of concanavalin A-induced cell proliferation at 30 uM after 48 hrs by MTT assay. The conditions noted are these: Splenocyte. In kind it is functional. A digest of the protocol: (§2)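 Spleen cells (5 × 10⁵) from male BALB/c mice aged 6–8 weeks, erythrocytes lysed, stimulated with ConA 5 μg/mL in RPMI-1640/10% FBS. Compounds diluted from DMSO stock. ConA-stimulated cells used as control. Proliferation read by MTT added 4 h before end of culture, SDS/DMF lysis for 6 h, absorbance at 570 nm.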

Data set [3] in a line: Cytotoxicity against BALB/c mouse splenocytes at 30 uM after 48 hrs by MTT assay. In kind it is cell-based, Splenocyte. The settings on record: read-out: INH. The method, boiled down: as §1
Data set [4] deals with Splenocyte. The data set can be described thus: Immunosuppressive activity against concanavalin A-induced BALB/c mouse splenocytes assessed as inhibition of [3H]thymidine incorporation at 30 uM by liquid scintillation counting. In kind it is functional. (Uptake of a labelled nucleoside into DNA is a usual measure of proliferation.)
Data set [5] has as its system Splenocyte. As to the kind of experiment: Immunosuppressive activity against concanavalin A-induced BALB/c mouse splenocytes assessed as inhibition of [3H]thymidine incorporation at 1 uM by liquid scintillation counting. In kind it is functional.
Data set [6] has as its system Splenocyte. As to the kind of experiment: Immunosuppressive activity against concanavalin A-induced BALB/c mouse splenocytes assessed as inhibition of [3H]thymidine incorporation at 10 uM by liquid scintillation counting. In kind it is functional.
Data set [7] concerns T-cell. The data set can be described thus: Immunosuppressive activity against concanavalin A-induced BALB/c mouse splenocytes assessed as T-cells activation at 1 uM after 24 hrs by FACS assay. In kind it is functional. The method, boiled down: (§3)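 Male BALB/c splenocytes (6–8 weeks), 5 × 10⁵, stimulated with ConA 5 μg/mL, with or without compound. After 24 h, cells washed twice in cold PBS and stained with CD25-FITC and CD4-APC for 30 min at 4 °C. Washed again and analysed by flow cytometry as the CD4+CD25+/CD4+ percentage.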
A general note: Flow cytometry measures light scatter and fluorescence of single cells or particles in a stream.

The subject of data set [8] is T-cell. The data set can be described thus: Immunosuppressive activity against concanavalin A-induced BALB/c mouse splenocytes assessed as T-cells activation at 30 uM after 24 hrs by FACS assay. In kind it is functional. The method, boiled down:
as §3

A short description of data set [9]: Cytotoxicity against BALB/c mouse splenocytes at 100 uM after 48 hrs by MTT assay. The conditions noted are these: read-out: INH. In kind it is cell-based, Splenocyte. A digest of the protocol: as §1
The nature of data set [10]: Immunosuppressive activity in BALB/c mouse splenocytes assessed as inhibition of concanavalin A-induced cell proliferation at 100 uM after 48 hrs by MTT assay. In kind it is functional. The conditions noted are these: Splenocyte. A digest of the protocol: as §2
For data set [11], the system named is T-cell. As to the kind of experiment: Immunosuppressive activity against concanavalin A-induced BALB/c mouse splenocytes assessed as T-cells activation at 3 uM after 24 hrs by FACS assay. In kind it is functional. A digest of the protocol: as §3
In data set [12] the test system is T-cell. The data set can be described thus: Immunosuppressive activity against concanavalin A-induced BALB/c mouse splenocytes assessed as T-cells activation at 10 uM after 24 hrs by FACS assay. In kind it is functional. The method, boiled down:
as §3

The nature of data set [13]: Immunosuppressive activity in BALB/c mouse splenocytes assessed as inhibition of concanavalin A-induced cell proliferation at 10 uM after 48 hrs by MTT assay. In kind it is functional. The settings on record: Splenocyte. The method, boiled down: as §2
The nature of data set [14]: Immunosuppressive activity in BALB/c mouse splenocytes assessed as inhibition of concanavalin A-induced cell proliferation at 1 uM after 48 hrs by MTT assay. In kind it is functional. The conditions noted are these: Splenocyte. A digest of the protocol: as §2

Turning to `COc1cc(OC)c2c(OC(=O)c3ccccc3I)ccnc2c1`, the cytotoxicity at 48 h, 10 µM in data set [1] came to 14.3%. For the same compound, the values for the inhibition at 30 µM in [2] and in data set [4] were 90.6% and 87.1%, respectively. Besides, the cytotoxicity at 48 h, 30 µM in data set [3] was 26.5%. The inhibition at 1 µM in [5] was 8.2%. The inhibition at 10 µM was 47.5% in data set [6] and 63% in data set [13]. Further, the Activity is listed as 93.1% in data set [7], 83.23% in data set [8], 91.87% in data set [11] and 90.04% in data set [12]. Moreover, the cytotoxicity at 48 h, 100 µM in [9] worked out at 54.7%. Moreover, the inhibition at 100 µM in [10] was 93%.

For the compound `COc1cc(OC)c2c(OC(=O)c3ccccc3Cl)ccnc2c1`, in data set [1], the cytotoxicity at 48 h, 10 µM amounted to 2.9%. Besides, the inhibition at 30 µM in data set [2] was 73.7%; in data set [4], 52%. In addition, the cytotoxicity at 48 h, 30 µM in data set [3] came out at 6.6%. Also, the inhibition at 1 µM in [5] is 4.3%. Further, the inhibition at 10 µM in data set [6] is 37.9%; in [13], 46.1%. Further, the Activity in data set [7] is 95.63%; in [8], 90.86%; in [11] it was 92.8%; in [12] it was 93.1%. The cytotoxicity at 48 h, 100 µM in [9] amounted to 39.8%. Further, the inhibition at 100 µM in data set [10] turned out to be 89.8%.

As to `COc1cc(OC)c2c(OC(=O)c3c(Cl)cccc3Cl)ccnc2c1`, the cytotoxicity at 48 h, 10 µM in data set [1] came out at 10.9%. Further, the inhibition at 30 µM was determined as 94.6% in data set [2] and 99.2% in [4]. In data set [3], the cytotoxicity at 48 h, 30 µM worked out at 52.7%. Besides, in [5], the inhibition at 1 µM worked out at 34.7%. For the same compound, the figures for the inhibition at 10 µM in [6] and in data set [13] were 97.8% and 94%, respectively. Also, the Activity in [7] came out at 92.96%; in data set [8] it was 19.41%; in data set [11], 88.8%; in data set [12] it was 59.64%. In data set [9], the cytotoxicity at 48 h, 100 µM stood at 83.4%. Also, the inhibition at 100 µM in data set [10] was 94.3%.

With `COc1cc(OC)c2c(OC(=O)c3ccccc3[N+](=O)[O-])ccnc2c1`, the cytotoxicity at 48 h, 10 µM in [1] came out at 10.7%. Also, the results for the inhibition at 30 µM in data set [2] and in [4] were 75.2% and 64.6%, respectively. For the same compound, the cytotoxicity at 48 h, 30 µM in data set [3] was 32%. Further, in data set [5], the inhibition at 1 µM worked out at 10.2%. In addition, the inhibition at 10 µM amounted to 21.1% in data set [6] and 38.6% in data set [13]. Moreover, the Activity in data set [7] was determined as 94.79%; in data set [8], 86.19%; in data set [11], 94.01%; in [12], 92.75%. Besides, in data set [9], the cytotoxicity at 48 h, 100 µM turned out to be 33.4%. The inhibition at 100 µM in data set [10] worked out at 90.5%.

As to `COc1cc(OC)c2c(OC(=O)c3ccccc3C)ccnc2c1`, the cytotoxicity at 48 h, 10 µM in data set [1] was found to be 9.4%. For the same compound, the inhibition at 30 µM in [2] came out at 91.4%; in data set [4] it was 94.6%. The cytotoxicity at 48 h, 30 µM in data set [3] amounted to 53.9%. The inhibition at 1 µM in [5] worked out at 2.2%. For the same compound, the inhibition at 10 µM was 55.4% in data set [6] and 70.3% in [13]. For the same compound, the Activity in data set [7] is 93.81%; in [8], 75.65%; in [11] it was 92.54%; in [12], 85.45%. Further, the cytotoxicity at 48 h, 100 µM in data set [9] amounted to 64%. In [10], the inhibition at 100 µM turned out to be 92.2%.

In the case of `COc1cc(OC)c2c(OC(=O)c3ccccc3OC)ccnc2c1`, the cytotoxicity at 48 h, 10 µM in data set [1] is 10.3%. Further, in data set [2], the inhibition at 30 µM amounted to 35.2%. The cytotoxicity at 48 h, 30 µM in [3] was determined as 17.6%. Moreover, in data set [9], the cytotoxicity at 48 h, 100 µM came out at 47.9%. Besides, the inhibition at 100 µM in data set [10] worked out at 85.3%. Moreover, the inhibition at 10 µM in data set [13] amounted to 11.3%.

Regarding `COc1cc(OC)c2c(OC(=O)c3ccccc3Br)ccnc2c1`, the cytotoxicity at 48 h, 10 µM in [1] was 9.8%. Also, the figures for the inhibition at 30 µM in [2] and in [4] were 85.7% and 85.4%, respectively. Besides, in [3], the cytotoxicity at 48 h, 30 µM amounted to 22.5%. Moreover, the inhibition at 1 µM in [5] was determined as 4.8%. In addition, the inhibition at 10 µM in [6] came out at 42%; in data set [13], 51.2%. Moreover, the Activity was 94.92% in [7], 86.21% in data set [8], 93.23% in [11] and 93.63% in [12]. For the same compound, the cytotoxicity at 48 h, 100 µM in data set [9] was 29.2%. In data set [10], the inhibition at 100 µM worked out at 93.3%.

With `COc1cc(OC)c2c(OC(=O)c3ccccc3F)ccnc2c1`, in data set [1], the cytotoxicity at 48 h, 10 µM worked out at 7.7%. Further, the inhibition at 30 µM in [2] is 14.3%. Further, the cytotoxicity at 48 h, 30 µM in [3] is 12.8%. Besides, the cytotoxicity at 48 h, 100 µM in data set [9] was 19.5%. In data set [10], the inhibition at 100 µM turned out to be 31%. For the same compound, in [13], the inhibition at 10 µM amounted to 9.3%.

For the compound `COc1ccc(C(=O)Oc2ccnc3cc(OC)cc(OC)c23)cc1`, the cytotoxicity at 48 h, 10 µM in data set [1] came out at 8.2%. For the same compound, the inhibition at 30 µM in [2] was determined as 11%. Further, the cytotoxicity at 48 h, 30 µM in [3] was 11.3%. Besides, in [9], the cytotoxicity at 48 h, 100 µM amounted to 13.4%. Further, the inhibition at 100 µM in [10] was determined as 17.7%. The inhibition at 10 µM in data set [13] worked out at 7.8%.

In the case of `COc1cc(OC)c2c(OS(=O)(=O)c3ccc(C)cc3)ccnc2c1`, the cytotoxicity at 48 h, 10 µM in data set [1] is 6.2%. The inhibition at 30 µM in data set [2] was 94.7%; in data set [4] it was 98.9%. Further, the cytotoxicity at 48 h, 30 µM in data set [3] came to 5.4%. Further, the inhibition at 1 µM in data set [5] was determined as 12.9%. The inhibition at 10 µM is 87.7% in data set [6] and 82.3% in [13]. The Activity in [7] is 85.74%; in [8], 13.7%; in data set [11], 81.66%; in data set [12], 68.39%. In addition, the cytotoxicity at 48 h, 100 µM in data set [9] worked out at 13.2%. For the same compound, in [10], the inhibition at 100 µM was 94.2%.

For `C/C=C/C[C@@H](C)[C@@H](O)[C@H]1C(=O)N[C@@H](CC)C(=O)N(C)CC(=O)N(C)[C@@H](CC(C)C)C(=O)N[C@@H](C(C)C)C(=O)N(C)[C@@H](CC(C)C)C(=O)N[C@@H](C)C(=O)N[C@H](C)C(=O)N(C)[C@@H](CC(C)C)C(=O)N(C)[C@@H](CC(C)C)C(=O)N(C)[C@@H](C(C)C)C(=O)N1C` [CYCLOSPORINE], the Activity in [7] came to 35.14%. Further, the inhibition at 1 µM in data set [14] was 86.4%.

As usually defined, the inhibition is the percentage by which the read-out fell short of the control.
